According to ChEMBL document CHEMBL5058577, “EUbOPEN Chemogenomics Library 2 (Multiplex)” (2022):

System: U2OS
Experiment: Multiplex assay against U2OS
Assay type: toxicity, cell-based
Conditions: human
Outline: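 Four dyes were applied at seeding to live cells: Hoechst33342, BioTracker Green Microtubule Cytoskeleton Dye, MitoTracker Red and Annexin V Alexa Fluor 680. Imaging after compound addition used a CQ1 microscope at 37°C and 5% CO2. CellPathfinder machine-learning gating then sorted cells into Hoechst high-intensity objects or normal cells, normal cells into healthy, pyknosed or fragmented nuclei, and pyknosed cells into mitotic or apoptotic, with tubulin, mitochondrial-mass and membrane-permeability phenotypes given as per cents of healthy-nucleus cells.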

[1] = 12 h, 1 µM, compound concentration 1 uM, replicate 1
[2] = 12 h, 1 µM, compound concentration 1 uM, replicate 2
[3] = 12 h, 10 µM, compound concentration 10 uM, replicate 1
[4] = 12 h, 10 µM, compound concentration 10 uM, replicate 2
[5] = 24 h, 1 µM, compound concentration 1 uM, replicate 1
[6] = 24 h, 1 µM, compound concentration 1 uM, replicate 2
[7] = 24 h, 10 µM, compound concentration 10 uM, replicate 1
[8] = 24 h, 10 µM, compound concentration 10 uM, replicate 2
[9] = 48 h, 1 µM, compound concentration 1 uM, replicate 1
[10] = 48 h, 1 µM, compound concentration 1 uM, replicate 2
[11] = 48 h, 10 µM, compound concentration 10 uM, replicate 1
[12] = 48 h, 10 µM, compound concentration 10 uM, replicate 2

## COc1cc2nc(N3CCN(C(=O)COc4c(OC)cccc4C(C)C)CC3)nc(N)c2cc1OC.Cl.Cl
[1]
  Population Apoptotic (%): 67%
  Population Fragmented Nuclei (%): 21%
  Population Healthy Nuclei (%): 66%
  Population Hoechst High Intensity Objects (%): 3%
  Population Membrane Permeable-Phenotype (%): 10%
  Population Mitochondria Different-Phenotype (%): 5%
  Population Mitotic Cells (%): 32%
  Population Normal (%): 96%
  Population Pyknosed Nuclei (%): 11%
  Population Tubulin-Different-Phenotype (%): 6%
  Total Cell Count: 256
[2]
  Population Apoptotic (%): 33%
  Population Fragmented Nuclei (%): 10%
  Population Healthy Nuclei (%): 84%
  Population Hoechst High Intensity Objects (%): 2%
  Population Mitochondria Different-Phenotype (%): 6%
  Population Mitotic Cells (%): 66%
  Population Normal (%): 97%
  Population Pyknosed Nuclei (%): 4%
  Total Cell Count: 136
[3]
  Population Apoptotic (%): 55%
  Population Fragmented Nuclei (%): 30%
  Population Healthy Nuclei (%): 43%
  Population Hoechst High Intensity Objects (%): 3%
  Population Membrane Permeable-Phenotype (%): 60%
  Population Mitochondria Different-Phenotype (%): 55%
  Population Mitotic Cells (%): 44%
  Population Normal (%): 96%
  Population Pyknosed Nuclei (%): 25%
  Population Tubulin-Different-Phenotype (%): 75%
  Total Cell Count: 233
[4]
  Population Apoptotic (%): 66%
  Population Fragmented Nuclei (%): 19%
  Population Healthy Nuclei (%): 48%
  Population Hoechst High Intensity Objects (%): 0%
  Population Membrane Permeable-Phenotype (%): 54%
  Population Mitochondria Different-Phenotype (%): 65%
  Population Mitotic Cells (%): 33%
  Population Normal (%): 99%
  Population Pyknosed Nuclei (%): 32%
  Population Tubulin-Different-Phenotype (%): 68%
  Total Cell Count: 151
[5]
  Population Apoptotic (%): 84%
  Population Fragmented Nuclei (%): 21%
  Population Healthy Nuclei (%): 67%
  Population Hoechst High Intensity Objects (%): 3%
  Population Membrane Permeable-Phenotype (%): 6%
  Population Mitochondria Different-Phenotype (%): 8%
  Population Mitotic Cells (%): 15%
  Population Normal (%): 96%
  Population Pyknosed Nuclei (%): 11%
  Population Tubulin-Different-Phenotype (%): 4%
  Total Cell Count: 297
[6]
  Population Apoptotic (%): 80%
  Population Fragmented Nuclei (%): 15%
  Population Healthy Nuclei (%): 77%
  Population Hoechst High Intensity Objects (%): 0%
  Population Membrane Permeable-Phenotype (%): 10%
  Population Mitochondria Different-Phenotype (%): 7%
  Population Mitotic Cells (%): 20%
  Population Normal (%): 99%
  Population Pyknosed Nuclei (%): 6%
  Population Tubulin-Different-Phenotype (%): 5%
  Total Cell Count: 154
[7]
  Population Apoptotic (%): 76%
  Population Fragmented Nuclei (%): 30%
  Population Healthy Nuclei (%): 36%
  Population Hoechst High Intensity Objects (%): 9%
  Population Membrane Permeable-Phenotype (%): 40%
  Population Mitochondria Different-Phenotype (%): 49%
  Population Mitotic Cells (%): 24%
  Population Normal (%): 90%
  Population Pyknosed Nuclei (%): 33%
  Population Tubulin-Different-Phenotype (%): 50%
  Total Cell Count: 246
[8]
  Population Apoptotic (%): 87%
  Population Fragmented Nuclei (%): 20%
  Population Healthy Nuclei (%): 40%
  Population Hoechst High Intensity Objects (%): 12%
  Population Membrane Permeable-Phenotype (%): 49%
  Population Mitochondria Different-Phenotype (%): 50%
  Population Mitotic Cells (%): 12%
  Population Normal (%): 87%
  Population Pyknosed Nuclei (%): 39%
  Population Tubulin-Different-Phenotype (%): 60%
  Total Cell Count: 185
[9]
  Population Apoptotic (%): 83%
  Population Fragmented Nuclei (%): 20%
  Population Healthy Nuclei (%): 70%
  Population Hoechst High Intensity Objects (%): 2%
  Population Membrane Permeable-Phenotype (%): 6%
  Population Mitochondria Different-Phenotype (%): 6%
  Population Mitotic Cells (%): 16%
  Population Normal (%): 97%
  Population Pyknosed Nuclei (%): 8%
  Population Tubulin-Different-Phenotype (%): 4%
  Total Cell Count: 441
[10]
  Population Apoptotic (%): 75%
  Population Fragmented Nuclei (%): 16%
  Population Healthy Nuclei (%): 72%
  Population Hoechst High Intensity Objects (%): 3%
  Population Membrane Permeable-Phenotype (%): 7%
  Population Mitotic Cells (%): 25%
  Population Normal (%): 96%
  Population Pyknosed Nuclei (%): 11%
  Population Tubulin-Different-Phenotype (%): 6%
  Total Cell Count: 225
[11]
  Population Apoptotic (%): 88%
  Population Fragmented Nuclei (%): 40%
  Population Healthy Nuclei (%): 21%
  Population Hoechst High Intensity Objects (%): 31%
  Population Membrane Permeable-Phenotype (%): 13%
  Population Mitochondria Different-Phenotype (%): 30%
  Population Mitotic Cells (%): 11%
  Population Normal (%): 68%
  Population Pyknosed Nuclei (%): 38%
  Population Tubulin-Different-Phenotype (%): 13%
  Total Cell Count: 296
[12]
  Population Apoptotic (%): 93%
  Population Fragmented Nuclei (%): 24%
  Population Healthy Nuclei (%): 23%
  Population Hoechst High Intensity Objects (%): 32%
  Population Membrane Permeable-Phenotype (%): 27%
  Population Mitochondria Different-Phenotype (%): 10%
  Population Mitotic Cells (%): 6%
  Population Normal (%): 67%
  Population Pyknosed Nuclei (%): 51%
  Population Tubulin-Different-Phenotype (%): 24%
  Total Cell Count: 180
